pIC50: −log10 of the molar value.
Experiments:
Oryctolagus cuniculus [1] = species: Oryctolagus cuniculus; test: In vitro inhibition of potassium-contracted rabbit aorta strips; format: functional
Outline: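 Rabbit thoracic aorta strips contracted with potassium chloride (100 mM) in the presence of calcium. IC50 is the drug concentration giving 50% relaxation, reported with 95% confidence intervals.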

Oryctolagus cuniculus [2] = species: Oryctolagus cuniculus; test: In vitro evaluation for the inhibition of potassium-contracted rabbit aorta strips by vasorelaxant assay.; format: functional
Outline: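 Rabbit thoracic aorta strips contracted with potassium chloride (100 mM) in the presence of calcium. IC50 taken as the drug concentration giving 50% relaxation of the contraction, reported with 95% confidence intervals.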

CC1=C(C(=O)OC(C)C)C(c2ccccc2C(F)(F)F)N(C(=O)OC2CCCN(Cc3ccccc3)C2)C(=O)N1 (configuration not stated) gave a pIC50 (Oryctolagus cuniculus [1]) of 6.89.

CC1=C(C(=O)OC(C)C)C(c2cccc([N+](=O)[O-])c2)N(CCCN(C)Cc2ccccc2)C(S)=N1 (configuration not stated) gave a pIC50 (Oryctolagus cuniculus [1]) of 7.14.

CC1=NC(=S)N(C(=O)OC2CCN(Cc3ccccc3)CC2)C(c2cccc([N+](=O)[O-])c2)/C1=C(\O)OC(C)C (configuration not stated) showed a pIC50 (Oryctolagus cuniculus [1]) of 8.40.

With CC1=NC(=S)N(C(=O)OC2CCN(Cc3ccccc3)CC2)C(c2ccccc2C(F)(F)F)/C1=C(\O)OC(C)C (configuration not stated) the pIC50 (Oryctolagus cuniculus [1]) was 8.30.

Molecule CCO/C(O)=C1\C(C)=NC(=S)N(C(=O)OCCN(C)Cc2ccccc2)C1c1cccc([N+](=O)[O-])c1 (configuration not stated) has a pIC50 (Oryctolagus cuniculus [1]) of 7.54.

In the case of CCOC(=O)N1C(=S)N=C(C)/C(=C(/O)OCCN(C)Cc2ccccc2)C1c1cccc([N+](=O)[O-])c1 (configuration not stated), the pIC50 (Oryctolagus cuniculus [1]) was 7.47.

For CC1=C(C(=O)OC(C)C)C(c2ccccc2[N+](=O)[O-])N(C(=O)OC2CCN(Cc3ccccc3)CC2)C(=O)N1 (configuration not stated), the pIC50 (Oryctolagus cuniculus [1]) was 8.10.

Work on CC1=C(C(=O)OC(C)C)C(c2cccc([N+](=O)[O-])c2)N(C(=O)O[C@H](C)CN(C)Cc2ccccc2)C(=O)N1 (some centres not stated) yielded a pIC50 (Oryctolagus cuniculus [1]) of 7.19.

Molecule CC1=C(C(=O)OC(C)C)C(c2ccccc2C(F)(F)F)N(C(=O)O[C@@H]2CCN(Cc3ccccc3)C2)C(=O)N1 (some centres not stated) has a pIC50 (Oryctolagus cuniculus [1]) of 6.44.

CC1=NC(=S)N(C(=O)OC2CCN(Cc3ccccc3)CC2)C(c2ccccc2[N+](=O)[O-])/C1=C(\O)OC(C)C (configuration not stated) was tested, and the pIC50 (Oryctolagus cuniculus [1]) was 8.70.

Molecule CCO/C(O)=C1\C(C)=NC(=S)N(C(=O)OC(C)C)C1c1ccccc1C(F)(F)F (configuration not stated) has a pIC50 (Oryctolagus cuniculus [1]) of 7.30.

CC1=NC(=S)N(C(=O)OC2CCN(Cc3ccc(F)cc3)CC2)[C@@H](c2ccccc2C(F)(F)F)/C1=C(\O)OC(C)C was tested, and the pIC50 (Oryctolagus cuniculus [1]) was less than 6.00.

Work on CC1=C(C(=O)OCC(C)C)C(c2ccccc2C(F)(F)F)N(C(=O)OC2CCN(Cc3ccccc3)CC2)C(=O)N1 (configuration not stated) yielded a pIC50 (Oryctolagus cuniculus [1]) of 7.01.

Work on CCOC(=O)N1C(=S)N=C(C)/C(=C(/O)OCCN(C)Cc2ccccc2)C1c1ccccc1C(F)(F)F (configuration not stated) yielded a pIC50 (Oryctolagus cuniculus [1]) of 7.66.

Molecule CC1=C(C(=O)OC(C)C)C(c2cccc([N+](=O)[O-])c2)N(C(=O)OC2CCN(Cc3ccccc3)CC2)C(=O)N1 (configuration not stated) has a pIC50 (Oryctolagus cuniculus [1]) of 7.92.

In the case of CCO/C(O)=C1\C(C)=NC(=S)N(C(=O)OC2CCN(Cc3ccccc3)CC2)C1c1ccccc1C(F)(F)F (configuration not stated), the pIC50 (Oryctolagus cuniculus [1]) was 8.05.

For CC1=C(C(=O)OC(C)C)C(c2ccccc2C(F)(F)F)N(CCC2CCN(Cc3ccccc3)CC2)C(S)=N1 (configuration not stated), the pIC50 (Oryctolagus cuniculus [1]) was 6.92.

Molecule CC1=C(C(=O)OC(C)C)C(c2ccccc2C(F)(F)F)N(C(=O)OC2CCN(Cc3ccc(Cl)cc3)CC2)C(=O)N1 (configuration not stated) has a pIC50 (Oryctolagus cuniculus [1]) of 7.26.

With CC1=C(C(=O)OC(C)C)C(c2ccccc2C(F)(F)F)N(C(=O)OC2CCN(Cc3ccccc3)CC2)C(=O)N1 (configuration not stated) the pIC50 (Oryctolagus cuniculus [1]) was 7.30.

In the case of CC1=C(C(=O)OC(C)C)C(c2ccccc2C(F)(F)F)N(C(=O)O[C@H]2CCN(Cc3ccccc3)C2)C(=O)N1 (some centres not stated), the pIC50 (Oryctolagus cuniculus [1]) was 6.10.

In the case of CCO/C(O)=C1\C(C)=NC(=S)N(C(=O)O[C@H]2CCN(Cc3ccccc3)C2)C1c1ccccc1C(F)(F)F (some centres not stated), the pIC50 (Oryctolagus cuniculus [1]) was 8.70.

With CCO/C(O)=C1\C(C)=NC(=S)N(C(=O)OCCN(C)Cc2ccccc2)C1c1ccccc1C(F)(F)F (configuration not stated) the pIC50 (Oryctolagus cuniculus [1]) was 7.64.

For CC1=NC(=S)N(C(=O)OC2CCN(Cc3ccccc3)CC2)C(c2ccccc2Cl)/C1=C(\O)OC(C)C (configuration not stated), the pIC50 (Oryctolagus cuniculus [1]) was 8.30.

With CC1=NC(=S)N(C(=O)OC2CCN(Cc3ccc(F)cc3)CC2)[C@H](c2ccccc2C(F)(F)F)/C1=C(\O)OC(C)C the pIC50 (Oryctolagus cuniculus [1]) was 7.82.

CC1=NC(=S)N(C(=O)OC2CCN(Cc3ccc(F)cc3)CC2)C(c2ccccc2C(F)(F)F)/C1=C(\O)OC(C)C (configuration not stated) gave a pIC50 (Oryctolagus cuniculus [1]) of 8.15.

Molecule CCCN1C(S)=NC(C)=C(C(=O)OC2CCN(Cc3ccccc3)CC2)C1c1ccccc1C(F)(F)F (configuration not stated) has a pIC50 (Oryctolagus cuniculus [1]) of less than 6.00.

Molecule CCOC(=O)N1C(=S)N=C(C)/C(=C(/O)OCC)C1c1cccc([N+](=O)[O-])c1 (configuration not stated) has a pIC50 (Oryctolagus cuniculus [1]) of 7.77.

In the case of CC1=C(C(=O)OC(C)C)C(c2cccc([N+](=O)[O-])c2)N(C(=O)O[C@@H](C)CN(C)Cc2ccccc2)C(=O)N1 (some centres not stated), the pIC50 (Oryctolagus cuniculus [1]) was 7.24.

CCOC(=O)C1=C(C)N=C(S)NC1c1cccc([N+](=O)[O-])c1 (configuration not stated) was tested, and the pIC50 (Oryctolagus cuniculus [1]) was less than 6.00.

For CCOC(=O)N1C(=S)N=C(C)/C(=C(/O)OCC)C1c1ccccc1C(F)(F)F (configuration not stated), the pIC50 (Oryctolagus cuniculus [1]) was 7.39.

With CCOC(=O)C1=C(COCCN)NC(C)=C(C(=O)OC)C1c1ccccc1Cl (configuration not stated) [AMLODIPINE] the pIC50 (Oryctolagus cuniculus [1]) was 8.52.

With COC(=O)C1=C(C)NC(C)=C(C(=O)OC)C1c1ccccc1[N+](=O)[O-] [NIFEDIPINE] the pIC50 (Oryctolagus cuniculus [2]) was 8.70.

Source: ChEMBL document CHEMBL1125542, “Dihydropyrimidine calcium channel blockers. 4. Basic 3-substituted-4-aryl-1,4-dihydropyrimidine-5-carboxylic acid esters. Potent antihypertensive agents” (J Med Chem, 1992)
